The values that follow come from ChEMBL document CHEMBL1125455, “Novel anthraquinone inhibitors of human leukocyte elastase and cathepsin G” (J Med Chem, 1992).

The target of test [1] is T1, Neutrophil elastase (Homo sapiens, UniProt P08246).
T1 sequence (P08246 whole entry): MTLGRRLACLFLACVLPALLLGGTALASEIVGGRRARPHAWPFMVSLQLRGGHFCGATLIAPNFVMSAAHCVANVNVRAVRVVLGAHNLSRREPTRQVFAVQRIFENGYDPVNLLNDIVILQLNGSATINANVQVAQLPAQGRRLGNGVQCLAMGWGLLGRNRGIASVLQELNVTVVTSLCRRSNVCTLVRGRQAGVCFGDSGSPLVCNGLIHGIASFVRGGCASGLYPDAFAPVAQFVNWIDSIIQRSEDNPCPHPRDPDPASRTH
The test can be described thus: In vitro inhibition of human leukocyte elastase.

Test [2] addresses T2, Cathepsin G (Homo sapiens, UniProt P08311).
T2 sequence (P08311 whole entry): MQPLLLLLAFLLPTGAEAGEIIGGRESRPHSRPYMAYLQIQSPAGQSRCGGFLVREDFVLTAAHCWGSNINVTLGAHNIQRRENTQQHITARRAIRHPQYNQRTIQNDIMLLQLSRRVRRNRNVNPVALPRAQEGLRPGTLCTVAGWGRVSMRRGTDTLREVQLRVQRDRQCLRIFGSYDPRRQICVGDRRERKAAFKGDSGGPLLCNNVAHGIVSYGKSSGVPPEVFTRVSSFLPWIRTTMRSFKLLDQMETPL
Nature of the test: Inhibition of Cathepsin G (CatG).

For test [3], the target named is T2, Cathepsin G. The test can be described thus: Compound was tested for the enzyme inhibitory activity against Cathepsin G; NI = no inhibition.
The target in test [4] is T1, Neutrophil elastase. Nature of the test: Compound was tested for the enzyme inhibitory activity against Human Leukocyte elastase.
Test [5] has as its target T2, Cathepsin G. The test can be described thus: Compound was tested for the enzyme inhibitory activity against Cathepsin G (CatG); NI = no inhibition.
The target in test [6] is T1, Neutrophil elastase. The test can be described thus: HLE-inhibitor (Human Leukocyte Elastase) dissociation constant determined by using Dixon Plot.
Test [7] has as its target T2, Cathepsin G. Nature of the test: Compound was tested for the enzyme inhibitory activity against Cathepsin G.
Test [8] concerns the target T3, Cathepsin G (Homo sapiens) (UniProt P08311).
T3 sequence (whole entry): T2 sequence (P08311 whole entry)
Nature of the test: Inhibitory activity against Cathepsin G (CatG) at 61 uM concentration; NI = no inhibition.

The target in test [9] is Chymotrypsinogen A (Bos taurus) (UniProt P00766). Nature of the test: Inhibitory activity against Chymotrypsinogen at 61 uM concentration.
The target of test [10] is T4, Chymotrypsin-like elastase family member 2A (Sus scrofa) (UniProt P08419).
T4 sequence (whole entry): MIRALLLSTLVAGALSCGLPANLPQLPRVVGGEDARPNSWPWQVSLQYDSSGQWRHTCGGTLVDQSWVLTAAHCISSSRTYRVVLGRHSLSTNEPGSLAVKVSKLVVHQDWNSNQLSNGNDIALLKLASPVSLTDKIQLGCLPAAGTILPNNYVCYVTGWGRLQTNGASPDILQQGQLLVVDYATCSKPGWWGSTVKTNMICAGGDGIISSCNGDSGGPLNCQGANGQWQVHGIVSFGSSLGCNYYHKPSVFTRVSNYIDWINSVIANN
The test can be described thus: Inhibitory activity against Porcine Pancreatic Elastase (PPE) at 61 uM concentration; NI = no inhibition.

For test [11], the target named is T5, Neutrophil elastase (Homo sapiens) (UniProt P08246).
T5 sequence (whole entry): T1 sequence (P08246 whole entry)
The test can be described thus: Inhibitory activity against Human Leukocyte Elastase (HLE) at 61 uM concentration.

Test [12] deals with T4, Chymotrypsin-like elastase family member 2A (Sus scrofa). Nature of the test: Inhibitory activity against Porcine Pancreatic Elastase (PPE) at 59 uM concentration; NI = no inhibition.
Test [13] deals with T5, Neutrophil elastase (Homo sapiens). The test can be described thus: Inhibitory activity against Human Leukocyte Elastase (HLE) at 59 uM concentration.
In test [14] the target is T3, Cathepsin G (Homo sapiens). Nature of the test: Inhibitory activity against Cathepsin G (CatG) at 62 uM concentration.
For test [15], the target named is T4, Chymotrypsin-like elastase family member 2A (Sus scrofa). The test can be described thus: Inhibitory activity against Porcine Pancreatic Elastase (PPE) at 62 uM concentration; NI = no inhibition.
The target of test [16] is T1, Neutrophil elastase. The test can be described thus: Compound was tested for the enzyme inhibitory activity against Human Leukocyte Elastase (HLE) at 62 uM concentration.
In test [17] the target is T5, Neutrophil elastase (Homo sapiens). The test can be described thus: Inhibitory activity against Human Leukocyte Elastase (HLE) at 62 uM concentration.
The target in test [18] is T1, Neutrophil elastase. Nature of the test: Compound was tested for the enzyme inhibitory activity against Human Leukocyte Elastase (HLE).
For test [19], the target named is T3, Cathepsin G (Homo sapiens). The test can be described thus: Inhibitory activity against Cathepsin G (CatG) at 63 uM concentration. An outline of the steps:
(§1)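 Percent inhibition of enzyme activity at a single inhibitor concentration. Assays run at 25 °C in 0.1 M HEPES, 0.5 M NaCl, pH 7.5, with 9-11% DMSO. The method otherwise follows an earlier report.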

Test [20] concerns the target Chymotrypsinogen A (Bos taurus) (UniProt P00766). The test can be described thus: Inhibitory activity against Chymotrypsinogen at 63 uM concentration. In a few lines:
as §1

The target of test [21] is T4, Chymotrypsin-like elastase family member 2A (Sus scrofa). The test can be described thus: Inhibitory activity against Porcine Pancreatic Elastase (PPE) at 63 uM concentration. An outline of the steps:
as §1

The target of test [22] is T5, Neutrophil elastase (Homo sapiens). The test can be described thus: Inhibitory activity against Human Leukocyte Elastase (HLE) at 63 uM concentration. An outline of the steps:
as §1

Structures are written as SMILES. Activity calls are given as the source filed them. No cut-off for these calls is given here. A value given as a limit tells only on which side of the number the result lay.

As a reminder, the IC50 is the concentration that inhibits the measured activity by half. Higher therefore signals lower potency. With `CCCCCc1ccc2c(c1O)C(=O)c1c(O)cccc1C2=O`, the IC50 against Neutrophil elastase [1] was determined as 3.9 µM.

As for `CCCc1ccc2c(c1O)C(=O)c1c(OC)cccc1C2=O`, the figures for the IC50 on Cathepsin G [2] and against Neutrophil elastase [1] were over 60 µM and 8.7 µM, respectively.

In the case of `COc1c(C)ccc2c1C(=O)c1ccccc1C2=O`, the concentration for half-maximal inhibition (IC50) result at Cathepsin G [3] is “Not Active”; against Neutrophil elastase [4], over 60 µM.

For `COc1cccc2c1C(=O)c1c(ccc(CC(C)C)c1O)C2=O`, the results for the IC50 result against Cathepsin G [5] and against Neutrophil elastase [1] were “No inhibition” and 11 µM, respectively.

At Neutrophil elastase [1], `CC(C)Cc1ccc2c(c1O)C(=O)c1c(O)cccc1C2=O` registered an IC50 of 8 µM.

A word on the Ki: it is a dissociation constant, usually derived from enzyme kinetics or from competition with a known ligand. A higher Ki goes with a looser hold on the target. The molecule `CCCCOC(=O)Oc1cccc2c1C(=O)c1c(OC(=O)OCCCC)cc(C)cc1C2=O` came in with an IC50 at Neutrophil elastase [1] of 5.1 µM. The Ki at Neutrophil elastase [6] came to 1.9 µM.

Take `O=C1c2ccccc2C(=O)c2c1ccc(Cc1ccccc1)c2O`: the IC50 result on Cathepsin G [3] was “Not Active”; against Neutrophil elastase [4], 6.6 µM.

On to `CCCCCCc1ccc2c(c1O)C(=O)c1c(OC)cccc1C2=O`, for which the IC50 is over 60 µM against Cathepsin G [7] and 6 µM on Neutrophil elastase [4].

Usually inhibition stands for the change of the read-out against control, counted positive when it falls. Consider `CC(=O)OCc1cc(OC(C)=O)c2c(c1)C(=O)c1cccc(OC(C)=O)c1C2=O`, for which the inhibition entry in test [8] and in test [10] was “inactive” each time. Also, the results for the inhibition in test [9] and in [11] were 3% and 30%, respectively.

In the case of `CC(=O)Oc1cccc2c1C(=O)c1c(OC(C)=O)cc(CBr)cc1C2=O`, in test [12], the inhibition entry was “inactive”. In test [13], this molecule returned an inhibition of 33%.

Regarding `CCCOc1cc(O)c2c(c1)C(=O)c1cc(C)cc(O)c1C2=O`, the inhibition in test [14] came to 35%; in test [17], 100%. Besides, the inhibition result in [15] is “inactive”. Further, the IC50 against Neutrophil elastase [16] worked out at 5.9 µM.

In the case of `CCCCOC(=O)Oc1cc(C)cc2c1C(=O)c1c(OC(=O)OCCCC)cc(OCCC)cc1C2=O`, the Ki at Neutrophil elastase [6] amounted to 0.15 µM. Moreover, the IC50 against Neutrophil elastase [18] amounted to 1.8 µM.

Take `Cc1ccc2c(c1)C(=O)c1ccccc1C2=O` [TECTOQUINONE]: the IC50 entry was “Not Active” against Cathepsin G [5] and 39 µM on Neutrophil elastase [1].

As for `CCCCc1ccc2c(c1O)C(=O)c1c(O)cccc1C2=O`, the IC50 at Neutrophil elastase [1] amounted to 6.4 µM.

`CCCCCCc1ccc2c(c1O)C(=O)c1c(O)cccc1C2=O`: the IC50 came out at 28 µM against Cathepsin G [2] and 4.2 µM against Neutrophil elastase [1].

For the molecule `CCCCc1ccc2c(c1O)C(=O)c1c(OC)cccc1C2=O`, at Neutrophil elastase [1], 5.9 µM corresponded to half-maximal inhibition (IC50).

For the molecule `O=C1c2cccc(O)c2C(=O)c2c1ccc(Cc1ccccc1)c2O`, the IC50 on Neutrophil elastase [1] is 13 µM.

In the case of `CCCCOC(=O)Oc1cccc2c1C(=O)c1c(OC(=O)OCCCC)cccc1C2=O`, the IC50 at Neutrophil elastase [1] amounted to 12 µM. The same molecule yielded a Ki on Neutrophil elastase [6] of 7.5 µM.

Regarding `C=CCc1ccc2c(c1O)C(=O)c1c(OC)cccc1C2=O`, the half-inhibitory concentration (IC50) on Cathepsin G [2] is over 60 µM; against Neutrophil elastase [1] it was 11 µM.

`O=C1c2cccc(O)c2C(=O)c2c(O)cc(CO)cc21`: the inhibition in test [19] turned out to be 3%; in [20], 13%; in test [21] it was 18%; in [22], 21%.
